One series concerns PD‐L1‐positive TNBC. The settings on record: phase 1b trial of 32 patients with PD-L1-positive TNBC; cited from earlier work.
The next series relates to MDA‐MB‐231‐Luc xenograft. Nature of the series: MDA-MB-231-Luc xenograft, intraperitoneal treatment. The settings on record: i.p. docetaxel 15 mg/kg/wk (MTD), five cycles, CD-1 nude mice, bioluminescence. It counts as in vivo, mouse. An outline of the steps:
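MDA-MB-231-Luc cells (5 × 10^6 in HBSS) were injected s.c. into the right flank of female CD-1 nude mice under isoflurane. At ~100 mm3, mice received weekly i.p. vehicle, docetaxel 15 mg/kg, or test compound 50 mg/kg for five cycles. Tumor bioluminescence was monitored and expressed relative to each mouse's day-0 post-treatment value, as mean ± SEM (six mice/group).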

Another series has as its system MDA‐MB‐231 xenograft. Nature of the series: MDA-MB-231 xenograft, intravenous treatment. In kind it is in vivo, mouse.
The subject of another series is MDA‐MB‐231 cells. The series is described as follows: Real-time cell migration assay. In kind it is cell-based, human. The settings on record: 2 h pretreatment, 1 µM TH1902 or 2 µM docetaxel, monitored 12 h. The gist of the method: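 MDA-MB-231 cells were transfected 24 h with scrambled or SORT1 siRNA, then pretreated 2 h with or without compound. Cells (25 000/well) were seeded serum-free into xCELLigence CIM plates (8 µm pores, underside gelatin-coated 0.15%, 1 h, 37°C), with serum-free medium below. After 30 min adhesion, impedance (Cell Index) was read hourly for 12 h. Duplicate wells, two experiments; one-way ANOVA with Dunnett at 10 h.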

Series [1] is described as follows: Preliminary pharmacokinetics after i.v. bolus. As to conditions: CD-1 mice, single i.v. bolus TH1902 50 mg/kg. It counts as in vivo, mouse.

Turning to “Pembrolizumab: monoclonal anti‐PD‐1 antibody”, the response rate with PD‐L1‐positive TNBC was 18.5%.

As to `CC(=O)O[C@@]12CO[C@@H]1C[C@H](O)[C@@]1(C)C(=O)[C@H](O)C3=C(C)[C@@H](OC(=O)[C@H](O)[C@@H](NC(=O)OC(C)(C)C)c4ccccc4)C[C@@](O)([C@@H](OC(=O)c4ccccc4)[C@H]21)C3(C)C` [docetaxel], in the series with MDA‐MB‐231‐Luc xenograft, the “Start of tumor relapse” value is 46 days. In the series on MDA‐MB‐231 xenograft (i.v. docetaxel 3.75 mg/kg or TH1902 8.75 mg/kg, n = 6 mice/group), the “Tumor growth at a quarter of the MTD (in words)” value is recorded as “unaffected”. Moreover, the “Restart of tumor growth” value with MDA‐MB‐231 xenograft (i.v. docetaxel 15 mg/kg/wk (MTD), three injections, n = 5 mice/group) was determined as 50 days. Also, the “Effect on cell migration (in words)” value in the series with MDA‐MB‐231 cells is “inhibit cell migration”. In addition, in series [1], the “free docetaxel exposure, fold lower than TH1902-associated docetaxel in plasma” value is “approximately 37 fold”. For the same compound, in series [1] (plasma, UPLC/MS), the “AUC of free (released) docetaxel after TH1902 dosing” value worked out at 15.5 µM·h and the “Cmax of free (released) docetaxel after TH1902 dosing” value came to 7 µM.

(Values after publication PMC8486219 (Cancer Science, 2021).)
